# Compound activity: PubChem BioAssay, several laboratories
# ATG4B inhibitor = ATG4B (human) cysteine protease inhibition | Q9Y4P1 | ATG4B cleavage of LC3-PLA2, NBD-HPC fluorescence, 1 h | inhibition, % at 8.33 µM | hit rate 0.51% among 340,000 | AID 504462; in the data active = inhibition above about 40%
# HTRA1 inhibitor = inhibitors of human serine peptidase HTRA1 | AID 504803 | Q92743 | hit rate 0.5% among 340,000 | recombinant HTRA1, FP-rhodamine activity-based probe, fluorescence polarization | inhibition, % at 5.96 µM; in the data active = inhibition above about 36%;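 note: 0% = enzyme with DMSO and 100% = wells lacking enzyme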
# Target sequence (Q92743 whole entry, looked up): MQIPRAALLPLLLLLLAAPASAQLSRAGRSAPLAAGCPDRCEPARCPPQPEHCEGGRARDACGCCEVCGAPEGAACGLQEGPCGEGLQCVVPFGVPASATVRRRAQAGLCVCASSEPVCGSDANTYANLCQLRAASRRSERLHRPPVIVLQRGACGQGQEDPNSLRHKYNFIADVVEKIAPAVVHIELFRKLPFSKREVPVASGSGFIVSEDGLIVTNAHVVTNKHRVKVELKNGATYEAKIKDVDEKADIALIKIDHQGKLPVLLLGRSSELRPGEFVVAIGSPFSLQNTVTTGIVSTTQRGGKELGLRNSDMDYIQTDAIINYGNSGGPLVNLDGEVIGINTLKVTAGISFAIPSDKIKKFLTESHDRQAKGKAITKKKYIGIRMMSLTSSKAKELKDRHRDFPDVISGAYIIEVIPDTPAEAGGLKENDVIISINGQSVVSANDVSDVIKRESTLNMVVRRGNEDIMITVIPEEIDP
# SIAE primary = human SIAE inhibition, primary screen | SIAE FP-Rh probe binding, fluorescence polarization | inhibition, % at 9.66 µM | hit rate 0.69% among 370,000;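 active = inhibition above a cutoff: mean of compounds within the control limits plus 3 SD of those, cut at about 17% in these data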;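 note: 0% = plate median of compound wells and 100% = probe without SIAE protein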
# TCR-CD3 inh = human TCR-CD3 binding inhibition | hit rate 0.37% among 360,000 | TAMRA-labeled TCR probe fluorescence, biochemical | inhibition, % at 9.4 µM; in the data active = inhibition above about 19%;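 note: recombinant mutant TCR 2C K166C tagged with TAMRA read by polarization; 0% = receptor in buffer alone and 100% = receptor with positive control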
# mABHD4 FP = ABHD4 (mouse) inhibition, primary FP screen; purified mABHD4, FP-Rh probe fluorescence polarization; hit rate 0.54% among 370,000; Q8VD66; AID 720543; inhibition, % at 8.92 µM;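 active = inhibition exceeding the mean over every tested compound plus 3 SD, cut at about 30% in these data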;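 note: 0% = plate median of compound wells and 100% = S159A mutant with DMSO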
#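 assay system = mABHD4 protein | compound dosing = single nominal dose of 8.92 µM, 0.89% DMSO final | read-out basis = percent inhibition of probe binding, normalized to plate controls | schedule = Enzyme–compound pre-incubation 45 min, then probe 60 min, both 25 °C | detection = fluorescence polarization, excitation 525 nm, emission 598 nm, BODIPY TMR filters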
# PRMT1 inh = PRMT1 (human) inhibition, primary screen; hit rate 1.3% among 370,000; Q99873; recombinant PRMT1, activity-based probe fluorescence polarization; inhibition, % at 2.79 µM; AID 652257;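 active = inhibition above about 21% made by adding two undisclosed values, limit read from the data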
# PRMT1 inh conf = confirmation of human PRMT1 inhibitors | hit rate 42% among 3,300 | recombinant His-PRMT1, activity-based probe fluorescence polarization | AID 687036 | shares compounds with PRMT1 inh | inhibition, % at 2.79 µM;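 active = mean inhibition across replicates above the hit cutoff derived for the earlier primary screen, cut at about 22% in these data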
# Starred values were filed as active, the others as inactive; / = not tested or not shown. An excerpt weighted towards active compounds, which were near 2.9% of everything screened.
SMILES,ATG4B inhibitor,HTRA1 inhibitor,SIAE primary,TCR-CD3 inh,mABHD4 FP,PRMT1 inh,PRMT1 inh conf
O=C(N/N=C/c1ccc(N2CCOCC2)o1)c1ccccc1[N+](=O)[O-],4.0,2.0,8.2,0.8,7.0,20.3,/
CCCOc1ccc(-c2nc(=S)[nH][nH]2)cc1,-9.2,3.8,-4.1,-4.0,1.5,45.9*,11.8
O=C(CCNc1ccc(Br)cc1)c1cccc([N+](=O)[O-])c1,14.4,0.2,2.0,-3.2,-3.3,28.3*,23.1*
COC(=O)[C@]12C[C@H](CC(=O)N3CCSCC3)C(=O)N(Cc3ccco3)C1=C[C@H](C(C)(C)C)O[C@@H]2C,/,/,-4.0,/,5.0,5.1,/
CC(C)(C)N(NC(=O)NCCCl)C(=O)c1ccccc1Cl,/,/,-5.1,/,-0.9,-2.1,/
O=C1CC(N2CCC(c3nc4ccccc4[nH]3)CC2)C(=O)N1c1ccccc1F (configuration not stated),0.2,-1.9,10.3,2.0,0.2,32.2*,2.9
COc1ccc(C(C(=O)N(C)C2CCCC2)N(Cc2ccc(F)cc2)C(=O)c2sccc2Cl)cc1OC (configuration not stated),/,/,4.0,/,-2.0,-2.9,/
CCOC(=O)[C@]12CCCC=C1N(CCCOC)C(=O)[C@@H]2CC(=O)NCCCCc1ccccc1,/,/,-0.3,/,3.3,-4.5,/
CCOC(=O)N(C)OC(=O)Nc1ccc(Cl)c(Cl)c1,-0.3,-17.8,-6.8,-4.8,-6.0,35.3*,35.9*
Cc1ccc(C2C3=C(CC(C)(C)CC3=O)Nc3[nH]c(=S)[nH]c(=O)c32)cc1 (configuration not stated),-7.4,-6.1,-6.5,-1.4,0.8,52.3*,5.0
COc1ccc2c(c1OC)C(=O)N1c3ccccc3C(=O)N(c3ccc(F)cc3)C21 (configuration not stated),37.2,2.4,0.1,-4.4,-7.5,-0.3,/
COc1ccc(-n2c(SCC(=O)Nc3ccc4c(c3)OCCO4)nnc2-c2ccccc2)cc1,/,/,0.8,/,0.6,14.3,/
CS(=O)(=O)c1ncc(Cl)c(C(=O)Nc2ccc3ccccc3c2)n1,-6.4,-25.6,5.8,-3.9,-4.9,50.1*,35.1*
Cc1ccc(S(=O)(=O)CCSC(=N)N)cc1,-3.3,3.8,2.9,5.6,-1.0,25.0*,6.8
C#CCNC(=O)C[C@H]1C[C@@]2(C(=O)OC)C(=C[C@H](COCc3ccccc3)O[C@@H]2C)N(CCCCCCCC)C1=O,/,/,0.0,/,-6.5,0.0,/
COc1cc(/C=N/NC(=O)C(Cc2c[nH]c3ccccc23)NC(=O)OCC(C)C)cc([N+](=O)[O-])c1OCc1ccccc1 (configuration not stated),-0.4,-2.1,-3.8,-4.3,-1.4,3.5,/
N#Cc1ccsc1NC(=O)CSc1nncs1,-7.2,9.9,6.6,0.7,14.8,25.9*,24.0*
C[C@H](NC(=O)[C@@H]1CSC2c3ccccc3C(=O)N21)C(=O)NCCc1ccccc1 (some centres not stated),-1.7,5.8,-5.2,-2.3,2.9,13.3,/
Nc1cccn2c(-c3ccc(Cl)c(Cl)c3)cnc12,10.0,-1.1,0.8,-4.8,7.6,31.5*,-2.6
c1cn2cc(-c3ccc4c(c3)OCO4)nc2s1,-4.0,-1.4,4.6,-0.8,-3.3,34.6*,46.4*
CN(C(=O)CSc1n[nH]c(=O)[nH]c1=O)c1ccccc1,-1.0,4.8,3.3,2.7,14.4,16.4,/
O=c1[nH]c(N/N=C/c2cc3c(cc2[N+](=O)[O-])OCO3)nc2ccccc12,5.6,7.3,2.4,4.9,4.1,-1.3,/
CCC1CCCCN1S(=O)(=O)c1ccc(NC(=O)c2nc(S(C)(=O)=O)ncc2Cl)cc1 (configuration not stated),0.7,-77.1,2.5,-3.2,-0.7,50.2*,46.7*
O=C(Nc1nc2ncccn2c1-c1ccccc1)C1CC1,/,/,0.1,/,-0.6,2.4,/
Nc1ncnc(Sc2ncccn2)c1[N+](=O)[O-],-3.0,0.0,-0.6,4.9,-1.5,53.4*,15.8
SMILES,ATG4B inhibitor,HTRA1 inhibitor,SIAE primary,TCR-CD3 inh,mABHD4 FP,PRMT1 inh,PRMT1 inh conf
COC(=O)C[C@H]1CC[C@@H]2[C@H](COc3ccc(NC(=O)c4cccc(Cl)c4)cc3C(=O)N2C)O1,/,/,-1.5,/,3.8,3.1,/
Nc1cccn2c(-c3ccc(Cl)cc3)cnc12,-0.9,19.2,1.5,2.1,17.8,41.7*,-0.6
C=CCn1c(SCC(=O)Nc2ccccc2-c2ccccc2)nnc1-c1ccc(Cl)cc1,/,/,1.7,/,-8.5,-2.6,/
O=C(NCCc1c[nH]c2ccccc12)OCc1cn(Cc2cccc(F)c2F)nn1,/,/,-3.8,/,-2.4,-1.1,/
CCOC(=O)[C@@]12CCCC3=C1N(CCC3)C(=O)[C@H]2CC(=O)N1CCSCC1,/,/,5.6,/,3.7,-1.4,/
c1ccc(-c2nc(-c3ccco3)cs2)nc1,3.0,6.4,-4.5,4.8,-4.2,50.8*,1.2
O=C1CCC(=O)N1c1ccc(CSc2nc3ccccc3[nH]2)cc1,6.0,0.5,-6.7,-4.1,-4.9,33.1*,28.0*
O=C(O)/C=C\C(=O)Nc1ccc(Oc2ccccc2)cc1,-11.6,-3.9,-3.6,8.3,-3.6,0.8,/
O=C1C(Cl)=C(Nc2ccccc2O)C(=O)N1CCc1ccccc1,11.4,-6.7,-5.5,5.0,20.9,29.6*,53.5*
CCN(CC)C(=S)SCC(=O)Nc1nc(=O)c2ccccc2s1,-14.7,-5.0,0.6,-1.1,3.4,44.3*,-6.3
Cc1nc(C)c(-c2ccnc(/N=C/NO)n2)s1,1.7,1.2,-1.5,-0.1,-2.2,3.2,/
Cc1ccc(S(=O)(=O)NN2C(=O)/C(=C/c3cccnc3)SC2=S)cc1,4.8,-3.7,6.3,-3.1,6.0,30.5*,12.8
CCC(NC(=O)c1ccc2c(ccn2Cc2cccc(-c3ccc(C(=O)O)cc3)c2)c1)c1ccccc1 (configuration not stated),/,/,-14.1,/,-156.7,11.0,/
CCOC(=O)c1c(-c2ccc(C)o2)csc1NC(=S)NC(=O)N(C)C,-6.9,-5.3,4.0,-5.1,2.4,80.3*,11.5
Cc1cc(=O)oc2c(CN3CCCC3)c(O)ccc12,-9.0,2.6,11.0,-8.7,-9.9,0.8,/
COc1ccc2sc(C)[n+](C)c2c1,-5.2,-6.5,-1.2,-3.8,5.3,60.2*,30.2*
CCC(Oc1ccccc1)C(=O)Nc1nc2ccccc2[nH]1 (configuration not stated),-16.7,-4.8,-4.4,-6.1,7.4,26.3*,20.8
O=C(Nc1ccc(F)cc1)C1CC(=O)N(Cc2ccco2)C1 (configuration not stated),-10.0,-3.6,8.6,8.5,3.3,-1.4,/
COc1ccc(N2C(=O)CC(Sc3nc4ccccc4s3)C2=O)cc1OC (configuration not stated),3.2,0.5,-0.5,-0.8,3.7,26.2*,22.9*
